Assay results reported in ChEMBL document CHEMBL3763156, “Imidazole-based pinanamine derivatives: Discovery of dual inhibitors of the wild-type and drug-resistant mutant of the influenza A virus” (Eur J Med Chem, 2016).

Experiments:
Influenza A virus [1] = test: Antiviral activity against amantadine-resistant Influenza A virus A/WSN/33(H1N1) expressing M2 S31N mutant ion channel infected in MDCK cells assessed as protection against virus induced cytopathic effect after 48 hrs by microscopic analysis; type: functional, organism-based, A/WSN/1933(H1N1)
Procedure, shortened: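 MDCK cells were grown 24 h to a confluent monolayer and rinsed twice. They were infected with 100 TCID50 virus for 2 h at 37 °C in 5% CO2, and the inoculum was removed. Serial two-fold compound dilutions in DMEM with 1.5 µg/mL trypsin were added for 48 h at 34 °C in 5% CO2. CPE percentage was scored microscopically. IC50 came from non-linear regression, as the mean of 2–3 determinations.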

Influenza A virus [2] = test: Antiviral activity against amantadine-resistant Influenza A virus A/WSN/33(H1N1) expressing M2 S31N mutant ion channel infected in MDCK cells assessed as cell viability after 48 hrs by MTT assay; type: functional, organism-based, A/WSN/1933(H1N1)
Procedure, shortened: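 Infected MDCK cells were given compound for 48 h, and the CPE-based result was confirmed by MTT viability. MTT was added from a 5 mg/mL stock for 4 h at 37 °C, stopped with DMSO, and read as absorbance at 490 nm. The 50% effective concentration was calculated by the Reed–Muench method, as the mean of 2–3 determinations.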

[3] = tested on: Matrix protein 2 (Influenza A virus (A/Udorn/307/1972(H3N2))), P0DOF8 [S31N]; test: Inhibition of Influenza A virus M2 S31N mutant ion channel expressed in 293Trex cells at 100 uM after 2 mins by patch clamp assay; type: cell-based
[4] = tested on: Matrix protein 2 (Influenza A virus (A/Udorn/307/1972(H3N2))), P0DOF8 [S31N]; test: Inhibition of Influenza A virus M2 S31N mutant ion channel expressed in Xenopus oocytes at 100 uM after 2 mins by two-electrode voltage clamp assay; type: cell-based
Procedure, shortened: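 A/M2 channel (S31N for line 7, wild type for line 9) was expressed in Xenopus oocytes and recorded by two-electrode voltage clamp. Compound was applied at 100 µM, and the percentage inhibition of channel current was taken after 2 min. Values are mean ± SD.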

Structure (SMILES)	IC50 (Influenza A virus [1]; read-out: IC50)	IC50 (Influenza A virus [2])	IC50 (Influenza A virus [1])	further results
C[C@@H]1[C@H]2C[C@@H](C[C@H]1NCc1cnc(-c3ccccc3)[nH]1)C2(C)C	9 µM	11 µM		
CC(C)c1ncc(CN[C@@H]2C[C@@H]3C[C@H]([C@H]2C)C3(C)C)[nH]1			Not Active	
Cc1nc[nH]c1CN[C@@H]1C[C@@H]2C[C@H]([C@H]1C)C2(C)C	95.5 µM			inhibition [3]: 27%
CCCCc1ncc(CN[C@@H]2C[C@@H]3C[C@H]([C@H]2C)C3(C)C)[nH]1			Not Active	
Cc1nc(C2CC2)[nH]c1CN[C@@H]1C[C@@H]2C[C@H]([C@H]1C)C2(C)C	9.4 µM	21.4 µM		
CCCc1nc(C(C)C)[nH]c1CN[C@@H]1C[C@@H]2C[C@H]([C@H]1C)C2(C)C	8.8 µM	11.3 µM		
C[C@@H]1[C@H]2C[C@@H](C[C@H]1NCc1cnc(-c3cccs3)[nH]1)C2(C)C			Not Active	
C[C@@H]1[C@H]2C[C@@H](C[C@H]1NCc1[nH]cnc1C(C)(C)C)C2(C)C			Not Active	
C[C@@H]1[C@H]2C[C@@H](C[C@H]1NCc1cnc(C3CCCC3)[nH]1)C2(C)C			Not Active	
C[C@@H]1[C@H]2C[C@@H](C[C@H]1NCc1[nH]cnc1-c1ccccc1)C2(C)C			Not Active	
CCc1nc[nH]c1CN[C@@H]1C[C@@H]2C[C@H]([C@H]1C)C2(C)C			Not Active	
C[C@@H]1[C@H]2C[C@@H](C[C@H]1NCc1cnc(C(C)(C)C)[nH]1)C2(C)C	9.7 µM	11.6 µM		
C[C@@H]1[C@H]2C[C@@H](C[C@H]1NCc1cncn1C)C2(C)C			Not Active	
CCCc1nc(-c2ccccc2)[nH]c1CN[C@@H]1C[C@@H]2C[C@H]([C@H]1C)C2(C)C	12.3 µM	16.1 µM		
C[C@@H]1[C@H]2C[C@@H](C[C@H]1NCc1cnc(C3CCCCC3)[nH]1)C2(C)C			Not Active	
Cc1nc(C(C)C)[nH]c1CN[C@@H]1C[C@@H]2C[C@H]([C@H]1C)C2(C)C			Not Active	
CC(C)Cc1ncc(CN[C@@H]2C[C@@H]3C[C@H]([C@H]2C)C3(C)C)[nH]1	8.9 µM	18.6 µM		
NC12CC3CC(CC(C3)C1)C2 [AMANTADINE]	337 µM			inhibition [4]: 24.3%
CCCc1nc(C2CC2)[nH]c1CN[C@@H]1C[C@@H]2C[C@H]([C@H]1C)C2(C)C	7.3 µM	9.7 µM		
C[C@@H]1[C@H]2C[C@@H](C[C@H]1NCc1cnc(C3CC3)[nH]1)C2(C)C	29.4 µM			
CCc1ncc(CN[C@@H]2C[C@@H]3C[C@H]([C@H]2C)C3(C)C)[nH]1	9.5 µM			
Cc1ncc(CN[C@@H]2C[C@@H]3C[C@H]([C@H]2C)C3(C)C)[nH]1			Not Active	
C[C@@H]1[C@H]2C[C@@H](C[C@H]1NCc1[nH]cnc1C1CC1)C2(C)C			Not Active	
CCc1nc(C)c(CN[C@@H]2C[C@@H]3C[C@H]([C@H]2C)C3(C)C)[nH]1			Not Active	inhibition [4]: 1.73%
CCCc1nc[nH]c1CN[C@@H]1C[C@@H]2C[C@H]([C@H]1C)C2(C)C	3.4 µM	7.3 µM		inhibition [4]: 3.47%
